tolC growth inh: blocks growth of E. coli BW25113 tolC mutant. OD615. growth inhibition, % at 10 µM (by protocol). hit rate 2.2% among 65,000. AID 573;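 active = growth inhibition at or above a cutoff equal to the mean over every tested compound plus 3 SD, cut at about 60% in these data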;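 note: growth measured after 20 h incubation at 37 °C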
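Test system: E. coli BW25113 ΔtolC::kan bacteria; incubation: 37 °C, 20 h exposure; medium: LB broth supplemented with 50 µg/mL kanamycin; read-out basis: percent growth inhibition; signal: A615 absorbance measurement; compound: 10 µM final, single dose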
PostGolgi yeast: growth inhibition of a yeast mutant, post-Golgi transport screen. hit rate 0.9% among 98,000. AID 739. post-Golgi transport phenotypic cell assay. inhibition, % at 10 µM;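 note: yeast cells grown in 1536-well plates; yeast grown about 18 h at 30C before absorbance read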
PostGolgi ctrl: inhibits growth of the yeast control strain; efflux-deficient yeast background strain, growth absorbance A615, 16 h; hit rate 5% among 98,000; inhibition, % at 10 µM; AID 738
E coli WT exp: growth inhibitors of E. coli BW25113 wild type; OD600 absorbance; growth inhibition, % at 100 µM; hit rate 0.15% among 98,000; AID 710;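 active = growth inhibition above about 50% at one test dose, limit read from the data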;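 note: growth measured after 20 h incubation at 37 °C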
Cav32 inh: inhibitors of human Cav3.2 T-type calcium channel; B-score at 10 µM; O95180; hit rate 4% among 100,000; Cav3.2-expressing cells, Fluo-4 calcium fluorescence FDSS; active compounds read low;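 active = single-dose well whose peak fluorescence ratio is a statistical outlier from its plate by either plate-standardised score or position-corrected B-score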
* marks the source's active call; other numbers are inactive results; · = not tested or not shown. An excerpt weighted towards active compounds, which were near 8.4% of everything screened. Cut-off read from the data, not from the text of the source, unless noted: active = inhibition above about 30%; inactive = the rest.

SMILES	tolC growth inh	PostGolgi yeast	PostGolgi ctrl	E coli WT exp	Cav32 inh
COc1ccc(CCNC(=O)Cn2nnc(-c3ccc(N(C)C)cc3)n2)cc1OC	·	·	·	·	0.737
CCN1/C(=C/c2ccc3ccccc3[n+]2CC)C=Cc2ccccc21	·	-1.3	65.7*	57.0*	-5.37*
Cn1c(=O)n(CCCOc2ccc(Cl)cc2)c2ccccc21	62.4*	5.3	49.1*	9.0	-1.07
COc1cc2ccccc2cc1C(=O)Nc1ccccc1N1CCN(S(C)(=O)=O)CC1	14.6	19.2	37.9*	-10.0	·
COC(=O)Nc1nnc(-c2ccccc2Cl)s1	17.9	-4.8	0.9	-10.0	0.85
Cc1ccccc1Cn1nnc(-c2ccc3c(c2)OCO3)n1	·	·	·	·	-1.3
COc1cccc(C(=O)Nc2ccc(N3CCN(Cc4ccccc4)CC3)cc2)c1	·	4.1	-2.4	1.0	-0.252
CC(C)(C)OC(=O)NCCc1nnc(SCc2ccc(Cl)cc2Cl)o1	·	-1.1	18.1	-5.0	-5.2*
CCc1c(C)nc2cc(-c3ccc(OC)c(OC)c3)nn2c1N1CCC(C)CC1	·	-4.1	6.0	0.0	0.0872
COc1ccc(C2C(=O)N(CCc3ccccc3)CC(=O)N2C2CCCCC2)cc1 (configuration not stated)	·	-5.5	19.6	0.0	-1.21
CCOC(=O)c1c(NS(=O)(=O)c2ccc(Br)cc2)sc2c1CCC2	·	·	·	·	-8.48*
CCOC(=O)C1CCCN(CCCc2ccccc2)C1 (configuration not stated)	-4.1	0.4	-9.3	7.0	1.28
COc1ccc2c(c1)OC1(C)CC2C(C(=O)c2ccccc2OC)C(=O)N1 (configuration not stated)	2.9	·	·	·	·
O=C(NCc1ccccc1)c1cc(-c2cccc(O)c2)on1	16.0	·	·	·	0.345
O=c1c2ccccc2nc(SCc2cn3ccsc3n2)n1-c1ccccc1F	65.2*	4.2	7.6	-12.0	-1.61
CCCNC(=O)c1ccc2c(c1)C1C3CCC(C3)C1C(c1ccccc1)N2 (configuration not stated)	·	-3.1	35.6*	-25.0	-5.02*
Cc1ccc(N2C(=O)c3ccccc3NC2C(C)Cc2ccc3c(c2)OCO3)cc1 (configuration not stated)	·	·	·	·	-4.3*
COC(=O)c1cc(OC)c(OC)cc1NC(=O)c1ccc(OC)c(OC)c1	·	2.5	6.6	-3.0	1.97
CO/N=C(\c1nonc1N)N1CCN(c2ccc([N+](=O)[O-])cc2Cl)CC1	·	0.3	32.3*	-8.0	·
CCOC(=O)CN1C(=O)C(Sc2n[nH]c(-c3cccc(C)c3)n2)CCc2ccccc21 (configuration not stated)	·	2.0	17.9	-13.0	-2.99
N#CC12CCCCC1CC1CCCCC1(C#N)N2Cc1cccnc1 (configuration not stated)	15.7	5.2	8.0	0.0	0.187
N/C(=N\OS(=O)(=O)c1ccc(Br)cc1)c1ccncc1	·	2.6	-1.7	18.0	0.676
COc1cc(NC2c3ccccc3C(=O)N2Cc2ccc3c(c2)OCO3)cc(OC)c1OC (configuration not stated)	·	-5.8	14.1	-1.0	-0.749
CCn1cnc2c1c(=O)n(Cc1nnc3n1-c1ccccc1SC3)c(=O)n2Cc1ccccc1	4.2	2.3	-0.5	6.0	1.4
COC(=O)C(NS(C)(=O)=O)(c1c(C)[nH]c2ccccc12)C(F)(F)F (configuration not stated)	-17.7	-3.1	1.4	8.0	·
SMILES	tolC growth inh	PostGolgi yeast	PostGolgi ctrl	E coli WT exp	Cav32 inh
Cn1c(=O)n(CCCOc2ccc(Br)cc2)c2ccccc21	100.0*	-0.7	38.5*	-4.0	-4.45
CCc1ccc(/C=C/C(=O)c2c(C)cc(C)[nH]c2=O)cc1	·	-5.1	5.6	6.0	1.37
COc1cccc(OCC(O)CN2CCC(Cc3ccccc3)CC2)c1 (configuration not stated)	-1.1	4.8	3.5	-5.0	-4.22*
CCOc1cc(C2C(C(=O)OC)=C(C)N=C3SC(C)C(=O)N32)ccc1OC(C)=O (configuration not stated)	-9.2	-4.6	1.9	12.0	-2.64
O=C(NCc1ccc(F)cc1)c1cc(S(=O)(=O)N2CCOCC2)ccc1F	6.0	0.7	4.5	7.0	-5.24*
Cc1ccc(NC(=O)N2CCC(c3nc4c(nnn4Cc4cccc(Cl)c4)c(=O)[nH]3)CC2)cc1	98.9*	-4.3	-0.6	-13.0	-2.99
CCOC(=O)C(C)n1cnc2c(nnn2Cc2ccc(Cl)cc2)c1=O (configuration not stated)	-2.4	-1.9	-4.8	7.0	-4.48*
Cc1ccc(C(CC(=O)NCc2ccco2)c2ccc(OC(C)C)cc2)cc1 (configuration not stated)	·	·	·	·	-5.1*
O=c1nc2n(c3sc4c(c13)CCC4)Cc1ccccc1-2	1.9	·	·	·	·
COc1ccc(OC)c(C(c2nnnn2CCc2ccccc2)N2CCN(c3ccccc3)CC2)c1 (configuration not stated)	7.2	-8.4	14.3	-18.0	-3.52
CCOC(=O)Nc1ccc2c(c1)N(C(=O)N1CCN(C)CC1)c1ccccc1S2	64.9*	-1.9	8.5	5.0	0.506
CC(=O)N(/N=C1\Sc2ccccc2C1=O)c1ccccc1C	·	6.9	32.7*	3.0	0.788
O=c1cc(-c2ccccc2)[nH]c2cc(Cl)ccc12	·	·	·	·	-1.18
Cc1ccc(-c2nn(-c3ccccc3)cc2/C=N/NC(=O)CSc2nnc(C)n2-c2ccccc2)cc1	·	-2.7	0.0	-5.0	-4.47*
O=C(Nc1cc(Cl)cc(Cl)c1)c1cccc(OC(F)F)c1	·	59.4*	33.3*	28.0	-0.155
CC(C)Sc1nc2c(c(=O)n(C)c(=O)n2C)n1Cc1ccc(Cl)cc1	43.8	-4.0	76.6*	-1.0	-4.46*
CCCn1cc(SCC(=O)NCc2ccc3c(c2)OCO3)c2ccccc21	·	2.0	16.2	-1.0	-2.3
CC(=O)C1=C(O)C(=O)N(c2cc(C(C)(C)C)on2)C1c1ccc(C(C)C)cc1 (configuration not stated)	20.1	-0.8	1.2	5.0	-4.21*
O=c1c2ccccc2nc(SCc2cn3ccsc3n2)n1-c1ccccc1	44.3	0.2	14.3	-15.0	·
CCOc1ccccc1C1CC(c2ccc(Br)cc2)Nc2nc(N)nn21 (configuration not stated)	28.0	-1.6	1.0	8.0	-4.58
CC1=NN(C(N)=S)C(=O)C1N=Nc1ccccc1C (configuration not stated)	·	8.5	30.4*	-15.0	-0.0844
Brc1cccc(C2CC(c3ccccc3)n3nnnc3N2)c1 (configuration not stated)	62.9*	5.9	8.7	14.0	-2.31
COC(=O)c1ccc(CN(c2ccc(C)cc2)S(=O)(=O)c2ccc3c(c2)OCCO3)o1	40.9	-7.1	21.4	-27.0	0.357
COc1ccccc1Cn1c(=O)c2ccccc2n2c(Sc3ncnc4sccc34)nnc12	20.8	10.9	41.6*	-5.0	1.56
Cc1sc2nc(CN3CCOCC3)nc(NCCc3ccccc3)c2c1C	·	12.6	-7.3	12.0	-1.7
CC(C)OC(=O)CC(NC(=O)OC(C)(C)C)c1ccccc1 (configuration not stated)	·	·	·	·	0.366
CCOc1ccc(Cl)cc1S(=O)(=O)n1cnc2cc(C)c(C)cc21	·	-9.6	39.7*	-2.0	-1.05
CCOC(=O)C1=C(C)N=C2SC(C)C(=O)N2C1/C=C/c1ccccc1OC (configuration not stated)	54.7	-6.0	8.0	3.0	-5.19*
Cc1c(Cl)cccc1NC(=O)CSc1nnc(CCNC(=O)OC(C)(C)C)o1	1.4	1.9	15.1	-3.0	0.274

Screens as filed in PubChem BioAssay.
